Test results: ChEMBL document CHEMBL3877283, “Antitubercular activity of 1,2,3-triazolyl fatty acid derivatives” (Eur J Med Chem, 2017)
≈ marks a conversion by molar mass, not a printed value.

Key:
[1] = tested on: Mycobacterium tuberculosis; assay: Antimycobacterial activity against Mycobacterium tuberculosis H37Rv measured after 5 days by MTT dye based two-fold microdilution method; assay type: functional; settings: 120 h
Method in brief: (§1)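 Two-fold serial dilution in 96-well plates in Middlebrook 7H9 with 10% ADS and 1% glycerol (7H9-ADS-G). DMSO stocks were diluted to a top concentration of 100 μg/mL and down to 0.8 μg/mL, run in duplicate. Wells received mid-log bacilli in 7H9-ADS-G, incubated 5 days at 37 °C, then MTT for 24 h. MIC is the lowest concentration blocking yellow-to-purple change. Rifampicin was the control.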

[2] = Cytotoxicity against African green monkey Vero cells at 4.75 ug/ml measured after 48 hrs by neutral red assay; assay type: toxicity, cell-based; settings: chlorocebus sabaeus
Method in brief: (§2)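 Vero (African green monkey kidney) cells were seeded at 25,000 cells/well and grown 24 h. Compounds were then added, with DMSO as vehicle control and doxorubicin as positive control, and incubated 48 h. Viable cells were counted by neutral red uptake. Highest concentration tested was 4.75 μg/mL. IC50 was read from logarithmic plots of growth inhibition versus concentration.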

[3] = tested on: Mycobacterium tuberculosis; assay: Antimycobacterial activity against Mycobacterium tuberculosis H37Rv ATCC 27294 measured after 10 days by broth dilution method; assay type: functional; settings: H37Rv ATCC 27294, 240 h
[4] = Cytotoxicity against African green monkey Vero cells measured after 48 hrs by neutral red assay; assay type: toxicity, cell-based; settings: African green monkey (Chlorocebus sabaeus); method in brief: as §2
[5] = Therapeutic index, ratio of IC50 for cytotoxicity against African green monkey Vero cells to MIC for antimycobacterial activity against Mycobacterium tuberculosis H37Rv; assay type: cell-based; settings: read-out: TI
Method in brief: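 Vero cells were seeded at 25,000/well, grown 24 h, then exposed to compound for 48 h, with a maximum of 4.75 μg/mL and DMSO as vehicle. Viability was read by neutral red uptake. IC50 came from log plots of growth inhibition versus concentration. The index is cytotoxic IC50 divided by MIC against H37Rv from the MTT microdilution assay.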

[6] = tested on: Mycobacterium tuberculosis; assay: Inhibition of Mycobacterium tuberculosis InhA assessed as remaining activity at 20 uM using trans-2-dodecenoyl-coenzyme A as substrate relative to control
Method in brief: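 Wild-type InhA (100 nM) started the reaction with 25 μM trans-2-dodecenoyl-CoA, 250 μM NADH and 20 μM inhibitor in 30 mM PIPES, 150 mM NaCl, pH 6.8. Initial velocity was compared with an inhibitor-free control; remaining activity is vi/v0.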

[7] = Inhibition of Staphylococcus aureus FabI using t-o-NAC-thioester as substrate by spectrophometric method
[8] = tested on: Mycobacterium tuberculosis; assay: Antimycobacterial activity against Mycobacterium tuberculosis isolate 304 measured after 5 days by MTT dye based two-fold microdilution method; assay type: functional; settings: isolate 304, 120 h; method in brief: as §1
[9] = tested on: Mycobacterium tuberculosis; assay: Antimycobacterial activity against Mycobacterium tuberculosis isolate 51 measured after 5 days by MTT dye based two-fold microdilution method; assay type: functional; settings: isolate 51, 120 h; method in brief: as §1
[10] = tested on: Mycobacterium tuberculosis; assay: Antimycobacterial activity against Mycobacterium tuberculosis isolate 598 measured after 5 days by MTT dye based two-fold microdilution method; assay type: functional; settings: isolate 598, 120 h; method in brief: as §1
[11] = tested on: Mycobacterium tuberculosis; assay: Antimycobacterial activity against Mycobacterium tuberculosis isolate 164 measured after 5 days by MTT dye based two-fold microdilution method; assay type: functional; settings: isolate 164, 120 h; method in brief: as §1

Q: With `CCCCCCCCc1cn(CCCC(=O)OCC)nn1` as the compound, how does the MIC [1] read?
A: 21 µM (≈ 6.2 µg/mL)

Q: And the Activity [2]?
A: Non-Toxic

Q: Which results are given for `CCCCCCCCCCCCCn1cc(C(=O)OC)nn1`?
A: MIC [1]: 323 µM (≈ 100 µg/mL); Activity [2]: Non-Toxic

Q: Which results are given for `CCCCCCCCCCc1cnnn1CC(=O)OCC`?
A: MIC [1]: 84 µM (≈ 24.8 µg/mL); Activity [2]: Non-Toxic

Q: What does the source list for `CCCCCc1cn(CCCCCC(=O)OCC)nn1`?
A: MIC [1]: 22 µM (≈ 6.19 µg/mL); Activity [2]: Non-Toxic

Q: With `CCCCCCCCCCO` [DECANOL] as the compound, how does the MIC [3] read?
A: 800 µM

Q: Which MIC [1] does the source give for `CCCCCCCCCCn1cc(CO)nn1` here?
A: 209 µM (≈ 50 µg/mL)

Q: What about the Activity [2] of the same compound?
A: Non-Toxic

Q: With `COc1cccc2c1C(=O)c1c(O)c3c(c(O)c1C2=O)C[C@@](O)(C(=O)CO)C[C@@H]3O[C@H]1C[C@H](N)[C@H](O)[C@H](C)O1` [DOXORUBICIN] as the compound, how does the IC50 at 48 h [4] read?
A: 14 µM

Q: With `CCCCCCCCCCc1cn(CC(=O)OCC)nn1` as the compound, how does the IC50 at 48 h [4] read?
A: > 16.1 µM

Q: And the MIC [1]?
A: 1.7 µM (≈ 0.502 µg/mL)

Q: What about the selectivity ratio [5] of the same compound?
A: > 10

Q: And the Activity [6]?
A: 99.3%

Q: Which MIC [1] does the source give for `CCCCCCCCCCc1cn(CCCC(=O)OCC)nn1` here?
A: 309 µM (≈ 100 µg/mL)

Q: And the Activity [2]?
A: Non-Toxic

Q: With `CCCCCc1cn(CCCC(=O)OCC)nn1` as the compound, how does the MIC [1] read?
A: 12 µM (≈ 3.04 µg/mL)

Q: What about the Activity [2] of the same compound?
A: Non-Toxic

Q: With `CCCc1cn(CC(=O)OCC)nn1` as the compound, how does the MIC [1] read?
A: 505 µM (≈ 99.6 µg/mL)

Q: What about the Activity [6] of the same compound?
A: 69%

Q: What about the Activity [2] of the same compound?
A: Non-Toxic

Q: With `CCCCCCCCCCn1cc(C(=O)OC)nn1` as the compound, how does the MIC [1] read?
A: 23 µM (≈ 6.15 µg/mL)

Q: And the Activity [2]?
A: Non-Toxic

Q: Which IC50 [7] does the source give for `CCCCC/C=C\C/C=C\CCCCCCCC(=O)O` [LINOLEIC ACID] here?
A: 40 µM

Q: Which MIC [1] does the source give for `CCCCCCCCc1cn(CCCCCC(=O)OCC)nn1` here?
A: 309 µM (≈ 100 µg/mL)

Q: And the Activity [2]?
A: Non-Toxic

Q: With `CCCCCc1cn(CCCCC(=O)OCC)nn1` as the compound, how does the MIC [1] read?
A: 23 µM (≈ 6.15 µg/mL)

Q: And the Activity [2]?
A: Non-Toxic

Q: For `CCCCCCCCn1cc(C(=O)O)nn1`, which MIC [1] is on record?
A: 14 µM (≈ 3.15 µg/mL)

Q: And the Activity [2]?
A: Non-Toxic

Q: For `CCCCCCCCCCCCCCCCO` [CETYL ALCOHOL], which MIC [3] is on record?
A: 5 µg/mL

Q: For `CCCc1cn(CCCCCC(=O)OCC)nn1`, which MIC [1] is on record?
A: 394 µM (≈ 99.8 µg/mL)

Q: What about the Activity [2] of the same compound?
A: Non-Toxic

Q: For `CCCCCCCCCCn1cc(C(=O)O)nn1`, which MIC [1] is on record?
A: 20 µM (≈ 5.07 µg/mL)

Q: And the Activity [2]?
A: Non-Toxic

Q: Which results are given for `CCCCCc1cn(CC(=O)OCC)nn1`?
A: MIC [1]: 111 µM (≈ 25 µg/mL); Activity [6]: 73.2%; Activity [2]: Non-Toxic

Q: For `CCCCCCCCCCCCCCCc1cn(CC(=O)OCC)nn1`, which MIC [1] is on record?
A: 17 µM (≈ 6.21 µg/mL)

Q: What about the Activity [2] of the same compound?
A: Non-Toxic

Q: What does the source list for `CCCCCCCCCCCCCn1cc(CO)nn1`?
A: MIC [1]: 44 µM (≈ 12.4 µg/mL); Activity [2]: Non-Toxic

Q: With `CCCCCCCCn1cc(C(=O)OC)nn1` as the compound, how does the MIC [1] read?
A: 52 µM (≈ 12.4 µg/mL)

Q: And the Activity [2]?
A: Non-Toxic

Q: Which results are given for `CCCCCCCCc1cn(CC(=O)OCC)nn1`?
A: MIC [8]: 1.9 µM (≈ 0.508 µg/mL); IC50 at 48 h [4]: > 17.8 µM; MIC [9]: 0.45 µM (≈ 0.12 µg/mL); MIC [1]: 1.9 µM (≈ 0.508 µg/mL); selectivity ratio [5]: > 10; Activity [6]: 90.1%; MIC [10]: 1.9 µM (≈ 0.508 µg/mL); MIC [11]: 1.9 µM (≈ 0.508 µg/mL)

Q: With `CCCCCC/C=C\CCCCCCCC(=O)O` [PALMITOLEIC ACID] as the compound, how does the IC50 [7] read?
A: 40 µM

Q: Which MIC [1] does the source give for `CCCCCCCCn1cc(CO)nn1` here?
A: 473 µM (≈ 99.9 µg/mL)

Q: What about the Activity [2] of the same compound?
A: Non-Toxic

Q: For `CCCCCCCC/C=C\CCCCCCCC(=O)O` [OLEIC ACID], which IC50 [7] is on record?
A: 40 µM

Q: Which IC50 [7] does the source give for `CC/C=C\C/C=C\C/C=C\CCCCCCCC(=O)O` [LINOLENIC ACID] here?
A: 40 µM

Q: Which MIC [1] does the source give for `CCCCCCCCc1cnnn1CC(=O)OCC` here?
A: 93 µM (≈ 24.9 µg/mL)

Q: And the Activity [2]?
A: Non-Toxic

Q: Which MIC [1] does the source give for `CCCCCCCCCCCCCc1cn(CC(=O)OCC)nn1` here?
A: 296 µM (≈ 99.9 µg/mL)

Q: What about the Activity [2] of the same compound?
A: Non-Toxic

Q: With `CCCCCCCCCCCCCCO` [MYRISTYL ALCOHOL] as the compound, how does the MIC [3] read?
A: 5 µg/mL

Q: What does the source list for `CCCCCCCCCCc1cn(CCC(=O)OCC)nn1`?
A: MIC [1]: 20 µM (≈ 6.19 µg/mL); Activity [2]: Non-Toxic

Q: With `CCCCCCCCCCc1cn(CCCCC(=O)OCC)nn1` as the compound, how does the MIC [1] read?
A: 37 µM (≈ 12.5 µg/mL)

Q: What about the Activity [2] of the same compound?
A: Non-Toxic

Q: For `CCCCCCCCCCCCO` [DODECANOL], which MIC [3] is on record?
A: 5 µg/mL

Q: Which IC50 [7] does the source give for `CCCCC/C=C\C/C=C\C/C=C\C/C=C\CCCC(=O)O` [ARACHIDONIC ACID] here?
A: 40 µM

Q: Which MIC [1] does the source give for `CCCCCCCCc1cn(CCCCC(=O)OCC)nn1` here?
A: 40 µM (≈ 12.4 µg/mL)

Q: What about the Activity [2] of the same compound?
A: Non-Toxic

Q: What does the source list for `CCCCCCCCc1cn(CCC(=O)OCC)nn1`?
A: MIC [1]: 22 µM (≈ 6.19 µg/mL); Activity [2]: Non-Toxic
